Only some compounds are listed: those with a hit (about 1.4% of all), similar ones and a draw of the others.
A3G deaminase – APOBEC3G DNA deaminase inhibitors, primary screen, biochemical, fluorescence, single-stranded DNA substrate, uHTS; recombinant A3G, ssDNA deamination FAM/TAMRA fluorescence; actives 0.28% (n = 330,000); AID 493012, 2011; inhibition, % at 20 µM;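 active = inhibition of at least 40% at 20 µM, with no more than 30% in the related APOBEC3A deaminase screen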;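 note: plate controls were DMSO wells with A3G for no effect and wells lacking A3G enzyme for full effect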
HKDC1 inh – HKDC1 hexokinase inhibitors, primary screen, biochemical, fluorescence, uHTS; Q2TB90; recombinant HKDC1, G6PDH/diaphorase resazurin coupled fluorescence; inhibition, % at 20 µM; actives 0.16% (n = 340,000); AID 493160, 2011;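 active = inhibition above about 35% when tested at 20 µM, limit read from the data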;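 note: plate controls were DMSO wells with enzyme for no effect and DMSO wells lacking enzyme for full effect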
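Test system: recombinant HKDC1 (HK5) hexokinase enzyme, produced in-house / Doses: 20 µM test compound, 1% DMSO / Timing: 90 min, room temperature / Detection: G6PDH/diaphorase-coupled fluorescence, 1 mM NADP, 100 µM resazurin, 525/613 nm / Control set: DMSO wells with and without enzyme mix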
hiPSC survival – enhancers of single-cell hiPSC survival, primary screen, ATPlite luminescence; survival enhancement, % at 20 µM; actives 0.044% (n = 360,000); 100% = ROCK inhibitor wells, 0% = DMSO; in the data active = survival enhancement above about 18%;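 note: cells exposed to compounds for 16 hours before the ATP read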
PfG6PD inh – PfG6PD enzyme inhibitors, primary screen, biochemical, fluorescence intensity, uHTS; glucose-6-phosphate dehydrogenase-6-phosphogluconolactonase (Plasmodium falciparum 3D7); PfGluPho enzyme, NADPH resazurin-diaphorase fluorescence; inhibition, % at 20 µM; actives 0.78% (n = 350,000); AID 504690, 2011;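 active = inhibition reaching at least a set limit at 20 µM in the primary screen, cut at about 59% in these data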;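 note: 0% = DMSO wells with substrate and 100% = DMSO wells lacking glucose-6-phosphate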
A3A deaminase – APOBEC3A ssDNA deaminase inhibitors, primary screen, selectivity assay for APOBEC3G inhibitor project, biochemical, FAM/TAMRA oligo cleavage fluorescence | inhibition, % at 20 µM | recombinant A3A, FAM/TAMRA ssDNA deamination fluorescence | actives 0.41% (n = 330,000) | AID 493011, 2011;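 active = at least 40% inhibition at 20 µM here, with at most 30% in a related deaminase screen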;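 note: plate controls were A3A with DMSO for no effect and wells lacking A3A enzyme for full effect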
Target sequence (P31941 whole entry, looked up): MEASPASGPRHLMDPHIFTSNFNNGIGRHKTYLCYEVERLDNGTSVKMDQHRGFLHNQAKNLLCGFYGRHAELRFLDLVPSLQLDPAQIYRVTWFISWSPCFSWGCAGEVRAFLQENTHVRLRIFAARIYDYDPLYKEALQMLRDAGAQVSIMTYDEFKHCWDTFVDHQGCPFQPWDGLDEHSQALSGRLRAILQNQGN
A3A conf – APOBEC3A deaminase inhibitors, retest, confirmation, selectivity assay for APOBEC3G inhibitor project, biochemical, single concentration, fluorescence readout. actives 63% (n = 1,400). shares compounds with A3A deaminase. AID 493151, 2011. inhibition, % at 20 µM. recombinant A3A, ssDNA deaminase UDG fluorescence assay;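 active = inhibition reaching a set limit, 80% of the first screen's cutoff, at 20 µM in any replicate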;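 note: plate controls were DMSO wells with A3A for no effect and wells lacking A3A enzyme for full effect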
UDG ctr A3A – E. coli UDG inhibitors, confirmation, counter-screen for APOBEC3A inhibitor project, biochemical, single concentration, fluorescence, FAM/TAMRA oligo. shares compounds with A3A deaminase. UDG counterscreen, FAM/TAMRA uracil oligo fluorescence. inhibition, % at 20 µM. 1,000 tested, under 10 active. AID 504714, 2011; call rule not given here
The depositor's hits bear a star; · = not tested or not shown.

SMILES	A3G deaminase	HKDC1 inh	hiPSC survival	PfG6PD inh	A3A deaminase	A3A conf	UDG ctr A3A
Cn1cnc([N+](=O)[O-])c1Sc1ncnc2nc[nH]c12	-8	-2	-1	9	1	·	·
CC(=NNC(=O)c1ccncc1)c1ccccc1O	·	-1	-1	-40	·	·	·
COc1cc(/C=C/c2cccc[n+]2C)ccc1OCC(=O)Nc1ccccc1	22	-8	0	7	73*	79*	3
CN(CCCCCC(=O)/C=N/O)Cc1ccccc1	-8	-11	3	2	4	·	·
CCC1CCCCN1C(=O)COc1ccccc1NC(C)=O (stereo not drawn)	11	11	1	8	41*	3	·
COc1ccc(S(=O)(=O)N(CCc2ccccc2)CC(=O)NC(C)C)cc1	11	-5	1	-13	50*	48*	2
CCN1C(=NCCCCO)N[C@@H](c2cccc(F)c2)C(C(=O)OC)=C1C	6	-2	-1	8	51*	58*	0
CC1(C)CC2CC(C)(CN2C(=S)Nc2ccccc2F)C1 (stereo not drawn)	-4	19	-1	-13	0	·	·
CCCNC(=O)C1(C)CCCN(C(=O)c2ccccc2OC)C1 (stereo not drawn)	·	·	3	·	·	·	·
COc1ccccc1C=NNC(=O)C(=O)NN=Cc1ccccc1OC	·	-8	-2	-24	·	·	·
O=C(CSc1nnc(NC(=O)c2ccccc2C(=O)O)s1)Nc1ccccc1Cl	11	-6	-3	-16	60*	46*	-3
Cc1cc(C(=O)OCC(=O)N(C)c2ccccc2)c(C)o1	-4	-9	0	8	-2	·	·
CCCNC(=O)c1cc(C2CCCN(C(=O)c3ccc(OC)cc3)C2)on1 (stereo not drawn)	·	·	1	·	·	·	·
COc1ccc(N2CC(C(=O)NCc3ccco3)CC2=O)cc1 (stereo not drawn)	-1	-7	0	49	41*	46*	4
CC(=O)Nc1ccc2c(c1)OCCO2	-3	-3	6	10	-1	·	·
CN(Cc1ccccc1)C1=CC(=[N+]2CCCC2)CC(C)(C)C1	19	-3	0	0	57*	70*	-2
CCOc1ccc(-n2c(=S)sc3c(=O)n(-c4ccc(F)cc4)c(SCC(=O)O)nc32)cc1	-8	-1	1	26	-4	·	·
CCOc1ccc(NC(C(=O)Nc2cccc(C(C)=O)c2)c2ccccc2)cc1 (stereo not drawn)	-3	-2	-1	13	43*	-11	-3
Cn1c(=Nc2ccc(N3CCOCC3)cc2)ccc2ccccc21	20	-4	1	7	54*	21	·
O=C(Nc1nc(-c2ccco2)c(-c2ccco2)s1)C1CC(=O)N(c2ccc3c(c2)OCCO3)C1 (stereo not drawn)	27	15	1	49	49*	37*	-4
CCn1c(SCC(=O)O)nc2sc3c(c2c1=O)CCC3	17	3	3	-21	54*	48*	6
CCn1c(/C=C/c2c(C)n(CC)c3ccccc23)nc2ccccc2c1=O	3	7	-1	0	0	·	·
Cc1nnc(SC(C)C(=O)Nc2nccs2)s1 (stereo not drawn)	5	3	0	-18	71*	13	·
N#Cc1ccccc1S(=O)(=O)N1CCN(C(=O)c2cc3c(s2)CCC3)CC1	14	0	0	-7	51*	36*	1
CCOC(=O)NC(=O)CN1C(=O)NC(C)(c2ccccc2)C1=O (stereo not drawn)	-9	3	0	8	72*	-7	0
Cc1ccc(Cc2c(-c3ccc(Br)cc3)nc3ccc(Cl)cn23)cc1	·	·	-2	·	·	·	·

Screening results from PubChem BioAssay.
